Reference: PMC11865470 (Communications Biology, 2025)

Columns and labels:
Assay type in all cases: cell-based
KV3.4 = target: T1, KV3.4 (Homo sapiens, UniProt Q03721); assay: whole-cell patch-clamp, off-target channel, 10 μM compound; details: vs 0.1% DMSO
T1 sequence (Q03721 1-635): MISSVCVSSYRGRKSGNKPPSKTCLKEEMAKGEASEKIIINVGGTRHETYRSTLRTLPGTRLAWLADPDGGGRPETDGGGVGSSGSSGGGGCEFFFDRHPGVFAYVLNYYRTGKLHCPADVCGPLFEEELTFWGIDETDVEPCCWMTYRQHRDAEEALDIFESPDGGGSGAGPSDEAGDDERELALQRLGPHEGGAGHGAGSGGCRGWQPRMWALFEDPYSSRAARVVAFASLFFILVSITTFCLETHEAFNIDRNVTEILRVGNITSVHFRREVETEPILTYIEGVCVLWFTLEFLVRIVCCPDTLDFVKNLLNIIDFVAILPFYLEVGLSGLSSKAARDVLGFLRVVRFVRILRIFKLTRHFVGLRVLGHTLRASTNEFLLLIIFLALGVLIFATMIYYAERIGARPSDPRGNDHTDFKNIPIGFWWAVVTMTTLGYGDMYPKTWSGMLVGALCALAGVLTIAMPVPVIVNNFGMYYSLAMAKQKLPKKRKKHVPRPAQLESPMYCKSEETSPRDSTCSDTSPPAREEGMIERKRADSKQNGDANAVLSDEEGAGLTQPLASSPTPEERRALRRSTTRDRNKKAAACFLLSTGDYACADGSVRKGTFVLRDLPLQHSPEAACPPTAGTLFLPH
Outline: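 KV channels in transiently transfected HEK293T cells, whole-cell. Pipette (mM): 140 KCl, 2.5 MgCl2, 11 EGTA, 10 HEPES, pH 7.4. Bath (mM): 145 NaCl, 2.8 KCl, 2 CaCl2, 1 MgCl2, 10 glucose, 10 HEPES, pH 7.4. 0.1% DMSO bath applied, then 10 μM test compound. DMSO vs compound inhibition ratio compared by unpaired t-test, n = 5.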

NaV1.3 = NaV1.3 (Rattus norvegicus, UniProt P08104); assay: whole-cell patch-clamp, off-target channel, 10 μM compound; details: vs 0.1% DMSO
Chain of NaV1.3 (P08104 whole entry): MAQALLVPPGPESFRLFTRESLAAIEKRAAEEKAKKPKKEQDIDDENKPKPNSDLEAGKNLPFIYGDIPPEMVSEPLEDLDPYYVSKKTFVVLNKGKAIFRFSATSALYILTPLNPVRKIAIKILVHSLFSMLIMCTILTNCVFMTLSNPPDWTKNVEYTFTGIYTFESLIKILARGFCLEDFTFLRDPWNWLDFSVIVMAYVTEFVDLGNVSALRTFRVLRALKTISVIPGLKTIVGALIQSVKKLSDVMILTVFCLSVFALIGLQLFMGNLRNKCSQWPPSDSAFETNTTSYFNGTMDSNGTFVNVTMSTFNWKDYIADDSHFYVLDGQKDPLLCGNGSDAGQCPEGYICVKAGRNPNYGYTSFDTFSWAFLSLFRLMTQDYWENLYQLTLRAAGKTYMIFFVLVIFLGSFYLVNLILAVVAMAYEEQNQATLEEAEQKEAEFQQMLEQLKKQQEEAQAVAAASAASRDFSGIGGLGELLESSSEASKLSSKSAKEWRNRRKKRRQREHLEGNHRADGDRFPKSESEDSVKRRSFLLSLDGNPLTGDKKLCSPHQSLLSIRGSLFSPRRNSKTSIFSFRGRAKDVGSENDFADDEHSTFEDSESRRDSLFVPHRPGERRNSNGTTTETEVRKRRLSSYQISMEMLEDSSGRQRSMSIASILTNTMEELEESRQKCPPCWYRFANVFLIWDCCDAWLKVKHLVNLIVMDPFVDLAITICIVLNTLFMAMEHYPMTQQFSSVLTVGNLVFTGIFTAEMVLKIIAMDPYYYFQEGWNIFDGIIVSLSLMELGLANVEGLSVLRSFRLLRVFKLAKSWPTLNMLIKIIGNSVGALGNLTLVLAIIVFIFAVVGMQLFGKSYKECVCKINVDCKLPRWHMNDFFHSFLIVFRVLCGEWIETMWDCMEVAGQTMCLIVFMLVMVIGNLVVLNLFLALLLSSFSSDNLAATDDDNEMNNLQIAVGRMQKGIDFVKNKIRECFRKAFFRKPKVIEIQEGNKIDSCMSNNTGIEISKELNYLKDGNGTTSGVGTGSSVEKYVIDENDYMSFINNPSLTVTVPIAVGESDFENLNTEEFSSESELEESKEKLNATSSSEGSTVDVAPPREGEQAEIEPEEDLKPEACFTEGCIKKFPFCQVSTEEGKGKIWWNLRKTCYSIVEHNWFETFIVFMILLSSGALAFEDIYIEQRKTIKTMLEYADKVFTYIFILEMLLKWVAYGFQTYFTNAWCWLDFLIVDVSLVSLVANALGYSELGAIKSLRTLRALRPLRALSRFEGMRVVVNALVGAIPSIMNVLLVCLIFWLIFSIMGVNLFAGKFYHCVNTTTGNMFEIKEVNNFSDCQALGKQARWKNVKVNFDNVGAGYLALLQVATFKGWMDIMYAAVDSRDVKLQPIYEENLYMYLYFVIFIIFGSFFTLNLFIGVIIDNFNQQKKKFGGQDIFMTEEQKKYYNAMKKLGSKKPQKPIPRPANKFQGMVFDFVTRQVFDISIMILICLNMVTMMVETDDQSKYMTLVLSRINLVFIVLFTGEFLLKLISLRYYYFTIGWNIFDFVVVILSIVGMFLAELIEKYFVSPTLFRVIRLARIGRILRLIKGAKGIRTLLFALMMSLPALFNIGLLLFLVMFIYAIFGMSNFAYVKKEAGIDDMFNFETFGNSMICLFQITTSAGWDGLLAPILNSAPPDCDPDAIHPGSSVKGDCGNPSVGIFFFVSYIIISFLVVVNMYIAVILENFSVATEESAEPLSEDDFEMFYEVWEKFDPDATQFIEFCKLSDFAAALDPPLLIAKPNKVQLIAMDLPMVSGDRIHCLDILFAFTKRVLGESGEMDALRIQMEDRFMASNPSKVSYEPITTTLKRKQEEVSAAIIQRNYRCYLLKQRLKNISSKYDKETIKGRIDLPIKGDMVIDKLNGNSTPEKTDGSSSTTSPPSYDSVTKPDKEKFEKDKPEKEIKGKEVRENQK
Outline: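 NaV channels, transiently transfected HEK293T cells, whole-cell, 16–24 h after seeding. Pipette (mM): 140 CsF, 1 EGTA, 10 NaCl, 10 HEPES, pH 7.4. Bath (mM): 140 NaCl, 5 KCl, 2 CaCl2, 1 MgCl2, 10 glucose, 10 HEPES, pH 7.4. Bath with 0.1% DMSO applied before 10 μM test compound. Inhibition ratios compared by unpaired t-test, n = 5.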

mouse Otop3 (mOtop3) = target: T2, mouse Otop3 (mOtop3) (Mus musculus, UniProt Q80UF9); assay: whole-cell patch-clamp, pH 5.5-evoked currents; details: 10 μM
T2 sequence (Q80UF9 1-577): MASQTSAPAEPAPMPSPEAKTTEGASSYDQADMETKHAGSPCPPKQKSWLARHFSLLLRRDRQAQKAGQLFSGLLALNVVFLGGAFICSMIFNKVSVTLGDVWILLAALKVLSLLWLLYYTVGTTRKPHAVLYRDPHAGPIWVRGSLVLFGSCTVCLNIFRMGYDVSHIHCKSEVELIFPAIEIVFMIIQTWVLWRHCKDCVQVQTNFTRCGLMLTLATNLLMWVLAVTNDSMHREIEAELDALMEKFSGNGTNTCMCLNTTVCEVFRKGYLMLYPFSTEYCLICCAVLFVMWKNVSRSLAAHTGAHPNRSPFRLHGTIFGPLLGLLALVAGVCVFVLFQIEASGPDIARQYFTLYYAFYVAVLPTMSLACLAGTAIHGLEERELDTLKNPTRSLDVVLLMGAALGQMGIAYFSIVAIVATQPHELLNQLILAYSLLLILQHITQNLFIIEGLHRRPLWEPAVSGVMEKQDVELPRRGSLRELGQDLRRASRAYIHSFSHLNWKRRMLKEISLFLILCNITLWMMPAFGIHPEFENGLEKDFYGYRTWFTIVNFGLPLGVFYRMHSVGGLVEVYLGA
Outline: (§1)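 Channel plasmid (2.5 μg) was co-transfected with EGFP plasmid (0.5 μg) using Lipofectamine 2000 into PAC-knockout HEK293T cells. Whole-cell recording 16–24 h after seeding, with Cs-aspartate pipette solution (pH 7.3). Currents evoked by pH 5.5 bath (160 mM NMDG-Cl, 2 mM CaCl2, 10 mM MES); test compound 10 μM.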

mouse Otop2 (mOtop2) = target: T3, mouse Otop2 (mOtop2) (Mus musculus, UniProt Q80SX5); assay: whole-cell patch-clamp, pH 5.5-evoked currents; details: 10 μM
T3 sequence (Q80SX5 1-563): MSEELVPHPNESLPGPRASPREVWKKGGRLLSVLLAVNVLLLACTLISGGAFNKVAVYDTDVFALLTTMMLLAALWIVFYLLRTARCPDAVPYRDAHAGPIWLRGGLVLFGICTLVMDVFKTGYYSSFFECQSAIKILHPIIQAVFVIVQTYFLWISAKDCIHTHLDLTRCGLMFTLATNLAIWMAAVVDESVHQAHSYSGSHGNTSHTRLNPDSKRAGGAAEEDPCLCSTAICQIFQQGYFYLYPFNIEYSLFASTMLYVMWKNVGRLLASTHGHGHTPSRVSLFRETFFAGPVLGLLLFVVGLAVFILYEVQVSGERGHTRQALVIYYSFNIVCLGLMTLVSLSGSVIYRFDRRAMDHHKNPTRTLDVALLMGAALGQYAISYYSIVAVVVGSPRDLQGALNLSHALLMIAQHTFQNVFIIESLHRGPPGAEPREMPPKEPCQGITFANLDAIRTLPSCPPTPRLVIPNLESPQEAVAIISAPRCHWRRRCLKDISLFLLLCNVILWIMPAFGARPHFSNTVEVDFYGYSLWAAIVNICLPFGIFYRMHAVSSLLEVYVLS
Outline: as §1

sensitivity of channel to compound (KV3.4) | sensitivity of channel to compound (NaV1.3) | effect on pH 5.5-evoked mOtop3 currents (mouse Otop3 (mOtop3)) | effect on pH 5.5-evoked mOtop2 currents (mouse Otop2 (mOtop2)) | SMILES
completely resistant | completely resistant | did not affect | did not affect | Cc1cc(NC(=O)c2ccc(Br)o2)ccc1NC(=O)c1ccco1 [B2FAMP, 5-Bromo-N-[4-(2-furoylamino)-3-methylphenyl]-2-furamide]
completely resistant | completely resistant | did not affect | did not affect | CC(C)c1noc2ncc(C(=O)c3ccccc3O)cc12 [HIMOP, (2-hydroxyphenyl)-(3-propan-2-yl-5-isoxazolo[5,4-b]pyridinyl)methanone]
completely resistant | completely resistant | did not affect | did not affect | Cc1ccc(C(=O)Nc2ccc3ccccc3c2)o1 [MFaN, 5-methyl-N-2-naphthyl-2-furamide]
